Data set [1] deals with MSUT2. In words: Fluorescence polarization orthogonal assay, FAM-poly. The data set is classed as binding. In short, it runs like this: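 GST-MSUT2 zinc finger (E. coli BL21(DE3), glutathione-purified) at 125 nM was mixed with 10 nM FAM-poly(A) RNA in PBS, and compound was added. Incubation was 20 min at room temperature, protected from light. Read at ex 485/20, em 528/20; buffer-only background was subtracted and polarization calculated as (F∥−F⊥)/(F∥+F⊥). A parallel run included DTT. N=3 without DTT, N=2 with DTT.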
On the technique in general: Fluorescence polarisation rises when a labelled molecule tumbles more slowly, as on binding a larger partner.

Data set [2] addresses T1, PABPN1 (Homo sapiens, UniProt Q86U42).
T1 sequence (Q86U42 1-306): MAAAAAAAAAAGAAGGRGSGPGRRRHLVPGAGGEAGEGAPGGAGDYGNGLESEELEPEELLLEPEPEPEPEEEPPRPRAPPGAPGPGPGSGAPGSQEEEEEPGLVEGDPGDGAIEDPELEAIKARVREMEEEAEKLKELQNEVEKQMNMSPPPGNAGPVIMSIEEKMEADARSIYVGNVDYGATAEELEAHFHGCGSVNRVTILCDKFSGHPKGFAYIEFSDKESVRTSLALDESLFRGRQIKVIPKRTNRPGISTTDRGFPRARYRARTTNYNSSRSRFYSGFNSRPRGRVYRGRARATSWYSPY
Briefly: AlphaScreen specificity counterscreen against PABPN1. The data set is classed as binding. As to conditions: AlphaScreen IC50 MSUT2 compared with PABPN1, in words. The method, boiled down: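 GST-tagged PABPN1 and MSUT2 zinc-finger construct were expressed in E. coli BL21(DE3) and purified on glutathione-sepharose. AlphaScreen was run in AlphaLISA universal buffer plus 100 mM NaCl with donor beads (10 μg/mL), 250 nM biotinylated poly(A) RNA and 250 nM GST-MSUT2. Compound was pin-added, incubated 30 min at RT in the dark, then acceptor beads were added for 60 min. IC50 was from a four-parameter fit, N=3.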

Another data set deals with HEK-293 cells. Briefly: Cytotoxicity screen, CellTiter-Glo cell viability. The data set is classed as cell-based, human. As to conditions: HEK cell model, in words.
Data set [3] deals with MSUT2. To be noted: read-out: Kd of MSUT2 for poly(A); cited from earlier work.
The target of data set [4] is T2, PABPN1 (UniProt Q86U42 1-306).
T2 sequence: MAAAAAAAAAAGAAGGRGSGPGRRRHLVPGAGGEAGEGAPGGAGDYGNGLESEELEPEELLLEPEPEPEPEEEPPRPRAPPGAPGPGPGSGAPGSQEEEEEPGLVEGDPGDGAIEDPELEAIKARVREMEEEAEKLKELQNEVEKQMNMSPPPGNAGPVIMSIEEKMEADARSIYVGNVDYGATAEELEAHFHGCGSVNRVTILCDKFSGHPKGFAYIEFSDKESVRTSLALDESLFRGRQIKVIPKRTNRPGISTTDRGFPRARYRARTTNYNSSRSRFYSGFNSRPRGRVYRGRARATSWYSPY
In words: competition.

Data set [5] deals with T3, MSUT2 ZF (zinc finger domain) (UniProt Q6PJT7 595-719).
T3 sequence: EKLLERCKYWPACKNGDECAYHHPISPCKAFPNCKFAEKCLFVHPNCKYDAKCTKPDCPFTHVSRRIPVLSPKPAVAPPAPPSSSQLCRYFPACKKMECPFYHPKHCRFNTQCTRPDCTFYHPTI
Briefly: competition.

Where [6] appears, read: read-out: IC50 (FP = FP assay), without DTT, 125 nM MSUT2, 10 nM FAM-RNA.
Setting [7] is: read-out: IC50 (FP+DTT = FP in the presence of reducing agent DTT), with DTT.

Entries after “also recorded” stand apart in the source; their conditions may differ. Where two headings read alike, the source gives them in different places.

One may read the IC50 as the concentration needed to halve the response being measured. By Kd is commonly meant the constant that tells how readily two partners part at equilibrium.

For `O=C1C(Cl)=C(Cl)C(=O)c2c(O)ccc(O)c21` [2,3-Dichloro-5,8-dihydroxynapthoquinone, 2,3-dichloro-5,8-dihydroxynapthoquinone], the figures for the IC50 on MSUT2 [1] (setting [6]) and on MSUT2 [1] (setting [7]) were 1320 nM and 1560 nM, respectively. Further, the “Specificity for MSUT2 versus PABPN1” value at PABPN1 [2] is reported as “low specificity for MSUT2”.

Consider `O=C(O)C1=CC(=C(c2ccc(O)c(C(=O)O)c2)c2ccc(O)c(C(=O)O)c2)C=CC1=O` [Aurin tricarboxylic acid, aurin tricarboxylic acid], for which the “Effect on cell viability (toxicity)” value in the data set with HEK-293 cells is on record as “relatively high toxicity at high concentrations”. In addition, the IC50 amounted to 7110 nM on MSUT2 [1] (setting [6]) and 7190 nM on MSUT2 [1] (setting [7]). The “Specificity for MSUT2 versus PABPN1” value on PABPN1 [2] is listed as “nonspecifically inhibited MSUT2”.

Turning to `O=S(=O)(O)c1cc(N=C=S)ccc1C=Cc1ccc(N=C=S)cc1S(=O)(=O)O` [DIDS, 4,4′-diisothiocyanostilbene-2,2′-sulfonic acid], the “Effect on cell viability (toxicity)” value in the data set with HEK-293 cells is “relatively nontoxic at all doses tested”. Besides, the IC50 is 6320 nM at MSUT2 [1] (setting [6]) and 6020 nM at MSUT2 [1] (setting [7]). Moreover, the “Specificity for MSUT2 versus PABPN1” value on PABPN1 [2] is “low specificity for MSUT2; also recorded: twofold reduction in potency against PABPN1”.

Consider poly(A), for which the Kd on MSUT2 [3] was 60 ± 15 nM.

With `O=c1c2ccccc2[se]n1-c1ccccc1` [ebselen], the “Inhibitory effect in FP assay in the presence of DTT” value in the data set on MSUT2 [1] (with reducing agent DTT) was “abolished the inhibitory effect”.

In the case of AAAAAAAAAAAAAAA (ssRNA) [unlabeled poly(A) 15-mer], the IC50 with PABPN1 [4] came to 803 nM; in data set [5], 198 nM.

(Values after PMC8592089 (SLAS discovery : advancing life sciences R & D, 2020).)
